Experimental data as given in ChEMBL document CHEMBL1156597, “Structure-activity relationship of kahalalide F synthetic analogues” (J Med Chem, 2008).

Assays:
PANC-1 = assay: Cytotoxicity against human PANC1 cells after 48 hrs by SRB assay; format: functional; settings: PANC-1, 48 h; for CC50: read-out: LC50 (the source's name)
Procedure, shortened: (§1)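 Cells grown in RPMI 1640 with 10% FBS and penicillin/streptomycin at 37 °C and 5% CO₂, trypsinized, then seeded at 5 × 10³/well. After 18 h drug-free attachment, samples in DMSO/EtOH/PBS (0.5:0.5:99) were added for 48 h continuous exposure. Cells were fixed with cold TCA (1 h, 4 °C) and stained with SRB (10 min). Tris-solubilized stain read at 490 nm. Triplicate wells, mean ± SD; GI₅₀ derived.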

LoVo [1] = assay: Cytotoxicity against human doxorubicin resistant LoVo cells after 48 hrs by SRB assay; format: functional; settings: for CC50: read-out: LC50 (the source's name); procedure, shortened: as §1
[2] = Cytotoxicity against human IGROV cells after 48 hrs by SRB assay; format: functional; settings: for CC50: read-out: LC50 (the source's name); procedure, shortened: as §1
[3] = Cytotoxicity against human HeLa-APL cells after 48 hrs by SRB assay; format: functional; procedure, shortened: as §1
SK-BR-3 = assay: Cytotoxicity against human SKBR3 cells after 48 hrs by SRB assay; format: functional; settings: SK-BR-3, 48 h; for CC50: read-out: LC50 (the source's name); procedure, shortened: as §1
DU-145 = assay: Cytotoxicity against human DU145 cells after 48 hrs by SRB assay; format: functional, cell-based; settings: Homo sapiens, DU-145, 48 h; for CC50: read-out: LC50 (the source's name); procedure, shortened: as §1
[4] = Cytotoxicity against human IGROV-ET cells after 48 hrs by SRB assay; format: functional; settings: for CC50: read-out: LC50 (the source's name); procedure, shortened: as §1
K562 = assay: Cytotoxicity against human K562 cells after 48 hrs by SRB assay; format: functional; settings: K562, 48 h, read-out: LC50 (the source's name); procedure, shortened: as §1
A549 = assay: Cytotoxicity against human A549 cells after 48 hrs by SRB assay; format: functional, cell-based; settings: Homo sapiens, A549, 48 h; procedure, shortened: as §1
HeLa = assay: Cytotoxicity against human HeLa cells after 48 hrs by SRB assay; format: functional; settings: for CC50: read-out: LC50 (the source's name); procedure, shortened: as §1
HT-29 = assay: Cytotoxicity against human HT29 cells after 48 hrs by SRB assay; format: functional, cell-based; settings: Homo sapiens, HT-29, 48 h; for CC50: read-out: LC50 (the source's name); procedure, shortened: as §1
LoVo [5] = assay: Cytotoxicity against human LoVo cells after 48 hrs by SRB assay; format: functional; settings: for CC50: read-out: LC50 (the source's name)
SK-MEL-28 = assay: Cytotoxicity against human SK-MEL-28 cells after 48 hrs by SRB assay; format: functional, cell-based; settings: Homo sapiens, SK-MEL-28, 48 h; for CC50: read-out: LC50 (the source's name); procedure, shortened: as §1

C/C=C1\NC(=O)[C@H](Cc2ccc(-c3ccccc3)cc2)NC(=O)[C@@H](C(C)C)NC(=O)[C@@H]([C@H](C)CC)NC(=O)[C@H](NC(=O)[C@H](NC(=O)[C@H](CCCN)NC(=O)[C@H]2CCCN2C(=O)[C@H](NC(=O)[C@@H](NC(=O)[C@@H](NC(=O)[C@H](NC(=O)CCCC(C)C)C(C)C)[C@@H](C)O)C(C)C)C(C)C)[C@H](C)CC)[C@H](C)OC(=O)[C@H](C(C)C)NC1=O
GI50 (PANC-1): 1240 nM | TGI (PANC-1): 1330 nM | CC50 (PANC-1): 1400 nM | GI50 (LoVo [1]): 177 nM | TGI (LoVo [1]): 239 nM | CC50 (LoVo [1]): 284 nM | GI50 [2]: 159 nM | GI50 ([2]; read-out: GI50): 253 nM | CC50 [2]: 564 nM | GI50 [3]: 482 nM | LC50 (concentration giving 50% net cell kill) [3]: 1120 nM | TGI [3]: 762 nM | TGI (SK-BR-3): 183 nM | GI50 (SK-BR-3; read-out: GI50): 68.9 nM | CC50 (SK-BR-3): 968 nM | GI50 (DU-145): 146 nM | GI50 (DU-145; read-out: GI50): 166 nM | CC50 (DU-145): 129 nM | GI50 [4]: 230 nM | GI50 ([4]; read-out: GI50): 134 nM | CC50 [4]: 536 nM | CC50 (K562): 1420 nM | LC50 (A549): 947 nM | TGI (A549): 56.6 nM | GI50 (A549; read-out: GI50): 52.1 nM | GI50 (HeLa): 220 nM | TGI (HeLa): 372 nM | CC50 (HeLa): 812 nM | GI50 (HT-29): 214 nM | TGI (HT-29): 187 nM | CC50 (HT-29): 516 nM | GI50 (LoVo [5]): 184 nM | TGI (LoVo [5]): 268 nM | CC50 (LoVo [5]): 317 nM | GI50 (SK-MEL-28): 214 nM | GI50 (SK-MEL-28; read-out: GI50): 190 nM | CC50 (SK-MEL-28): 644 nM

C/C=C1\NC(=O)[C@H](Cc2ccccc2)NC(=O)[C@@H](C(C)C)NC(=O)[C@@H]([C@H](C)CC)NC(=O)[C@H](NC(=O)[C@H](NC(=O)[C@H](CCCNC(=O)CCC2CCCCC2)NC(=O)[C@H]2CCCN2C(=O)[C@H](NC(=O)[C@@H](NC(=O)[C@@H](NC(=O)[C@H](NC(=O)CCCC(C)C)C(C)C)[C@@H](C)O)C(C)C)C(C)C)[C@H](C)CC)[C@H](C)OC(=O)[C@H](C(C)C)NC1=O
CC50 (PANC-1): 163 nM | GI50 (LoVo [1]): 93.5 nM | TGI (LoVo [1]): 93.7 nM | CC50 (LoVo [1]): 93.8 nM | GI50 [2]: 89.8 nM | GI50 ([2]; read-out: GI50): 48.1 nM | CC50 [2]: 459 nM | GI50 [3]: 166 nM | LC50 (concentration giving 50% net cell kill) [3]: 893 nM | TGI [3]: 264 nM | GI50 (SK-BR-3): 39 nM | GI50 (SK-BR-3; read-out: GI50): 36.2 nM | CC50 (SK-BR-3): 94.7 nM | GI50 (DU-145): 176 nM | GI50 (DU-145; read-out: GI50): 76.6 nM | CC50 (DU-145): 853 nM | GI50 [4]: 158 nM | GI50 ([4]; read-out: GI50): 103 nM | CC50 [4]: 547 nM | CC50 (K562): 17.7 nM | GI50 (A549): 196 nM | LC50 (A549): 365 nM | GI50 (A549; read-out: GI50): 109 nM | GI50 (HeLa): 83.6 nM | TGI (HeLa): 175 nM | CC50 (HeLa): 799 nM | GI50 (HT-29): 66.6 nM | TGI (HT-29): 85 nM | CC50 (HT-29): 130 nM | GI50 (LoVo [5]): 39.2 nM | TGI (LoVo [5]): 63.4 nM | CC50 (LoVo [5]): 201 nM | GI50 (SK-MEL-28): 150 nM | GI50 (SK-MEL-28; read-out: GI50): 94.3 nM | CC50 (SK-MEL-28): 327 nM

C/C=C1\NC(=O)[C@H](Cc2ccc(OC)cc2)NC(=O)[C@@H](C(C)C)NC(=O)[C@@H]([C@H](C)CC)NC(=O)[C@H](NC(=O)[C@H](NC(=O)[C@H](CCCN)NC(=O)[C@H]2CCCN2C(=O)[C@H](NC(=O)[C@@H](NC(=O)[C@@H](NC(=O)[C@H](NC(=O)CC[C@@H](C)CC)C(C)C)[C@@H](C)O)C(C)C)C(C)C)[C@H](C)CC)[C@H](C)OC(=O)[C@H](C(C)C)NC1=O
GI50 (PANC-1): 3120 nM | TGI (PANC-1): 4340 nM | CC50 (PANC-1): 1990 nM | GI50 (LoVo [1]): 237 nM | TGI (LoVo [1]): 214 nM | CC50 (LoVo [1]): 79.2 nM | GI50 [2]: 502 nM | GI50 ([2]; read-out: GI50): 442 nM | CC50 [2]: 581 nM | GI50 [3]: 1010 nM | LC50 (concentration giving 50% net cell kill) [3]: 1220 nM | TGI [3]: 1160 nM | TGI (SK-BR-3): 284 nM | GI50 (SK-BR-3; read-out: GI50): 283 nM | CC50 (SK-BR-3): 824 nM | GI50 (DU-145): 947 nM | GI50 (DU-145; read-out: GI50): 858 nM | CC50 (DU-145): 1060 nM | GI50 [4]: 384 nM | GI50 ([4]; read-out: GI50): 295 nM | CC50 [4]: 465 nM | CC50 (K562): 1890 nM | GI50 (A549): 557 nM | LC50 (A549): 6420 nM | GI50 (A549; read-out: GI50): 526 nM | GI50 (HeLa): 766 nM | TGI (HeLa): 848 nM | CC50 (HeLa): 943 nM | CC50 (HT-29): 45.4 nM | GI50 (LoVo [5]): 320 nM | TGI (LoVo [5]): 285 nM | CC50 (LoVo [5]): 106 nM | TGI (SK-MEL-28): 1230 nM | GI50 (SK-MEL-28; read-out: GI50): 1190 nM | CC50 (SK-MEL-28): 1280 nM
